# Bioassay records as filed in PubChem.
# DDE Tn6 FP inh: disrupts Tn6 cyclic peptide binding to fibrin D-Dimer-E complex; Fibrin DD(E) TRITC-Tn6 fluorescence polarization displacement; P02675; inhibition, % at 8.3 µM; 0.21% of 370,000 active;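 active means inhibition above a per-campaign cutoff: mean of compounds within control limits plus 3 SD, cut at about 15% in these data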
# PLC-beta3 inh: inhibitors of human phospholipase C beta3 | Q01970 | Purified PLC-beta3, fluorogenic substrate, fluorescence | inhibition, % at 12.2 µM | 0.18% of 370,000 active; in the data active means inhibition above about 11%
# ADAM10 inh: inhibits human ADAM10; recombinant ADAM10, EDANS/DABCYL FRET peptide cleavage, 3 h; inhibition, % at 7 µM; 0.62% of 370,000 active; O14672;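 active means inhibition above a per-campaign cutoff equal to the mean of compounds falling between control-based bounds plus 3 SD, cut at about 20% in these data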
# Target sequence (O14672 214-748 limits assumed): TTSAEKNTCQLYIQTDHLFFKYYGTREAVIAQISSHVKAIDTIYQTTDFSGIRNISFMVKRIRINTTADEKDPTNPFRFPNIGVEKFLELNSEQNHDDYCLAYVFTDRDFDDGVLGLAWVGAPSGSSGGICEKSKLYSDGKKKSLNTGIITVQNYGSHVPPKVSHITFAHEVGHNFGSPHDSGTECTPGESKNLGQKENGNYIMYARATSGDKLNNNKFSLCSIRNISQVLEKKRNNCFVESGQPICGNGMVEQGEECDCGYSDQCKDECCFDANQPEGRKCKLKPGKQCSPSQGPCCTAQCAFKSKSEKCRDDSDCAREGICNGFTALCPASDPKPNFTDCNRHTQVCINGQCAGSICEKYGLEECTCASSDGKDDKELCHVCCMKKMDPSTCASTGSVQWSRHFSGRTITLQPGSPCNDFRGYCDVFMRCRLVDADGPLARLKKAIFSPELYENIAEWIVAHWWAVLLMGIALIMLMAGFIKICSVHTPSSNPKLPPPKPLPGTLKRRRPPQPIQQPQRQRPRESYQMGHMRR
# DDE Tn7 FP inh: inhibitors of Tn7 peptide binding to human fibrin DD(E); FP displacement of FITC-Tn7 peptide from fibrin DD(E); 0% = median of compound wells per plate; inhibition, % at 8.3 µM; 0.13% of 370,000 active;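 active means inhibition above the mean of compounds falling within the control limits plus 3 SD of them, cut at about 14% in these data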
#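 Measure: % inhibition scaled between sample-field median and high-control FP; Test system: human fibrin DD(E); Quantity: 2 µM final DD(E) protein; Doses: one dose, 8.3 µM nominal; Schedule: compound with protein 10 min, then 3 h after probe, room temperature; Detection: fluorescence polarization; Medium: Tris buffer with calcium and detergent, pH 7.8.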
# PLC-gamma1 inh: PLC-gamma1 (human) inhibition, primary screen. inhibition, % at 12.2 µM. 0.84% of 370,000 active. purified PLC-gamma1, fluorogenic substrate, fluorescence. P19174. AID 720700; in the data active means inhibition above about 9.5%
# ADAM17 inh: inhibitors of human ADAM17 | P78536 | recombinant ADAM17, EDANS/DABCYL FRET peptide cleavage | inhibition, % at 6.95 µM | 0.83% of 370,000 active | AID 720648;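 active means inhibition above the mean of compounds lying between control limits plus 3 SD, set per campaign, cut at about 8.5% in these data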
# ADAM10 ctr: counter-screen for ADAM17 exosite inhibitors: inhibitors of human ADAM10; recombinant ADAM10, EDANS/DABCYL FRET peptide cleavage, 3 h; shares compounds with ADAM17 inh; 47% of 2,900 active; AID 743256; inhibition, % at 6.95 µM;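 active means mean inhibition over the triplicate runs exceeds the activity threshold set in the earlier primary screen, cut at about 20% in these data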
# ADAM17 confirm: confirmation of inhibitors of human ADAM17; shares compounds with ADAM17 inh; recombinant ADAM17, EDANS/DABCYL QFRET peptide cleavage; inhibition, % at 6.95 µM; 65% of 2,900 active;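 active means mean inhibition across replicates above the hit cutoff set in the primary screen, cut at about 8.5% in these data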
# Numbers stand for hits; – = inactive; · = not tested or not shown. This is a sample that favours compounds with a hit; in the whole collection about 2.3% have one here.
SMILES,DDE Tn6 FP inh,PLC-beta3 inh,ADAM10 inh,DDE Tn7 FP inh,PLC-gamma1 inh,ADAM17 inh,ADAM10 ctr,ADAM17 confirm
O=C(/C=C/c1ccccc1Cl)Nc1ccccc1,–,–,–,–,–,–,·,·
COc1ccccc1NC(=S)OCCN1CCCC12CCC(c1ccccc1)CC2 (centres undefined),–,–,–,–,–,–,·,·
CCOC(=O)c1ccc(N2C(=O)c3n[nH]c(C)c3C2c2cccnc2)cc1 (centres undefined),–,–,–,–,–,–,·,·
CCOC(=O)Cc1csc(NC(=O)c2cc(C)c(C)s2)n1,–,–,–,–,–,11,–,8.9
O=C(C[n+]1ccccc1)Nc1nc2ccccc2s1,–,–,–,–,–,9.4,–,14.8
COc1ccc(C=Nn2c(-c3n[nH]c4c3CCC4)n[nH]c2=S)cc1OCc1ccccc1,–,–,–,–,–,–,·,·
CC1(C)c2ccccc2N2CC(=O)NC21/C=C/c1ccco1 (centres undefined),–,–,–,–,–,–,·,·
NC(=O)CC[C@H](NC(=O)c1ccc(F)cc1)C(=O)OCC(=O)Nc1c(F)c(F)c(F)c(F)c1F,–,–,–,–,–,–,·,·
C[C@@H]1[C@@H](c2ccccc2)c2cc3ccccc3nc2-c2nc3ccccc3cc2[C@@H]1C(=O)N1CCCC1,–,–,–,–,–,–,·,·
CCCOc1ccc(F)cc1-c1cc(C(=O)NCc2ccccc2)[nH]n1,–,–,–,–,–,–,·,·
Cc1ccc(C)c(OCCC(=O)OCC(=O)Nc2cccc(S(=O)(=O)N3CCCC3)c2)c1,–,–,–,–,–,8.8,24.6,12.6
COc1cc2c(c(OC)c1)[C@H](/C=C/c1ccccc1)[C@@H]([C@H](O)CO)OC2,–,–,–,–,–,–,·,·
CCOCC(=O)Nc1nc2ccc(C)cc2s1,–,–,–,–,–,–,·,·
N#Cc1ccc(/C=C2\CC3(OC(=O)C4CCCCC4)CCCN2C3)cc1 (centres undefined),–,–,–,–,–,–,·,·
Cc1ccc(-c2csc(NC(=O)Cn3cnc4c3c(=O)n(C)c(=O)n4C)n2)cc1C,–,–,–,–,–,–,·,·
CCCc1nnc(NC(=O)CCC(=O)N2CCN(Cc3ccc(C)cc3C)CC2)s1,–,–,–,–,–,–,·,·
Cc1nc2ccc(C(=O)N3CCN(C(=O)C(Cl)Cl)CC3)cc2n1C1CCCC1,–,–,–,–,–,–,·,·
Cc1ccccc1CN1CCCCC(NC(=O)Cc2cccs2)C1=O (centres undefined),–,–,–,–,–,–,·,·
COc1ccc(NC(=O)C2=CC(c3ccc(OC)cc3)=NS(=O)(=O)N2C)cc1,–,–,–,–,–,10,–,–
COc1cc(OC)cc(-c2cn[nH]c2N)c1,–,–,–,–,–,9.1,–,13.2
Cc1ccccc1OCc1nnc(SCC(=O)Nc2ccc3nc(SCC(=O)Nc4ccccc4)sc3c2)n1C,–,–,–,–,–,10.7,–,–
O=C(Nc1cccc(S(=O)(=O)NCc2ccco2)c1)c1cc(-c2ccccc2)nc2ccccc12,–,–,–,–,–,10,31,17
CCOC(=O)C1=CCN(S(=O)(=O)c2ccccc2F)C1c1cccc(Br)c1 (centres undefined),–,–,–,–,–,9.2,–,9.5
Cc1ccc(C)c2c1cc(C)c1nnc(SCC(=O)N3CCCc4ccccc43)n12,–,–,–,–,–,–,·,·
COc1cc(NC(=O)C2CCCN(S(=O)(=O)c3ccc(Cl)s3)C2)cc(OC)c1 (centres undefined),–,–,–,–,–,10.1,35.4,19.1
O=C(Nc1nnc(-c2cccnc2)s1)c1cnc2ccccc2c1,–,–,–,–,–,–,·,·
